Screening data (PubChem)
Compounds with a hit are over-represented: about 1.7% of the library has one in this group of screens.
APOBEC3G inh = APOBEC3G DNA deaminase inhibitors, primary screen, biochemical, fluorescence, single-stranded DNA substrate, uHTS | recombinant A3G, ssDNA deamination FAM/TAMRA fluorescence | AID 493012, 2011 | 330,000 compounds, 0.28% hits | DNA dC->dU-editing enzyme APOBEC-3G (Homo sapiens), Q9HC16 | inhibition, % at 20 µM;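 active = inhibition of at least 40% at 20 µM, with no more than 30% in the related APOBEC3A deaminase screen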
Target sequence (Q9HC16 whole entry, looked up): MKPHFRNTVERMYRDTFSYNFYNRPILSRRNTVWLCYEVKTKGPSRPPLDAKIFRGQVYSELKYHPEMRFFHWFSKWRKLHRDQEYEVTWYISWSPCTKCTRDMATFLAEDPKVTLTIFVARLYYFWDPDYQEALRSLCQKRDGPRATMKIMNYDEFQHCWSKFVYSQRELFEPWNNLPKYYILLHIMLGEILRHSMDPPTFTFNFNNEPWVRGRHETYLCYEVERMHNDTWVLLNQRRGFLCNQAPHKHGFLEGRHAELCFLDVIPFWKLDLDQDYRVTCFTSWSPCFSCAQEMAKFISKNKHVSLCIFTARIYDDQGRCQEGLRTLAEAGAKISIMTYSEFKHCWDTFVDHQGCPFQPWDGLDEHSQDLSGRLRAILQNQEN
C-LANA FP = inhibitors of KSHV C-LANA binding to DNA, primary screen, biochemical, fluorescence polarization, FAM-LBS DNA, MBP-C-LANA, single point; Kaposi's sarcoma herpesvirus LANA C-terminal domain (residues 932-1162) DNA binding; inhibition, % at 9 µM; 340,000 compounds, 0.078% hits;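 active = highest replicate inhibition at or above 60% at 9 µM, even if other replicates fall short; inactive = all replicates below 60% inhibition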
CAL PDZ FP-1 = CAL PDZ peptide-binding inhibitors, primary screen, biochemical, fluorescence polarization, Cer-tagged CAL PDZ, HTS; purified CAL PDZ, TMR-peptide fluorescence polarization, 1 h; inhibition, % at 20 µM; 330,000 compounds, 0.02% hits; AID 504414, 2011;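 active = highest replicate inhibition of at least 40%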
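material = purified tagged CAL PDZ domain construct (CerCALP) | compound dosing = 20 µM, one dose | times = 1 h at RT | measured by = fluorescence polarization from S- and P-plane intensities, G-factor corrected | read-out = inhibition from polarization loss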
APOBEC3A inh = APOBEC3A ssDNA deaminase inhibitors, primary screen, selectivity assay for APOBEC3G inhibitor project, biochemical, FAM/TAMRA oligo cleavage fluorescence; DNA dC->dU-editing enzyme APOBEC-3A (Homo sapiens), P31941; recombinant A3A, FAM/TAMRA ssDNA deamination fluorescence; inhibition, % at 20 µM; 330,000 compounds, 0.41% hits; AID 493011, 2011;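 active = at least 40% inhibition at 20 µM here, with at most 30% in a related deaminase screen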
Target sequence (P31941 whole entry, looked up): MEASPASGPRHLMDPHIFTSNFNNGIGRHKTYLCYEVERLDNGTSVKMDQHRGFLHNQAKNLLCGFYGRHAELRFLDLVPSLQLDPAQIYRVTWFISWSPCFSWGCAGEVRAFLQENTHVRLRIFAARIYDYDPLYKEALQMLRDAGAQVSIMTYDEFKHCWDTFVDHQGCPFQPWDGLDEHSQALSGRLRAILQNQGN
CAL PDZ FP-2 = untagged CAL PDZ binding inhibitors, primary screen, biochemical, fluorescence polarization, HTS | Golgi-associated PDZ and coiled-coil motif-containing protein (Homo sapiens), Q9HD26 | purified CAL PDZ, TMR-peptide fluorescence polarization, 1 h | inhibition, % at 24.9 µM | 300,000 compounds, 0.92% hits;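 active = mean inhibition of at least 30% with at least half of replicates also reaching 30%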
Keap1-Nrf2 PPI = Keap1-Nrf2 protein-protein interaction inhibitors, primary screen, biochemical, fluorescence polarization, single point. inhibition, % at 9.4 µM. Kelch-like ECH-associated protein 1 (Homo sapiens), Q14145. 340,000 compounds, 0.15% hits. Keap1 Kelch-Nrf2 peptide fluorescence polarization, 1536-well. AID 504523, 2011; in the data active = inhibition above about 12%;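 also: human Keap1 Kelch domain with fluorescein labeled Nrf2 9mer peptide probe; higher means more block of Keap1 binding to Nrf2 peptide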
A3A conf = APOBEC3A deaminase inhibitors, retest, confirmation, selectivity assay for APOBEC3G inhibitor project, biochemical, single concentration, fluorescence readout; shares compounds with APOBEC3A inh; recombinant A3A, ssDNA deaminase UDG fluorescence assay; inhibition, % at 20 µM; 1,400 compounds, 63% hits;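 active = inhibition reaching a set limit, 80% of the first screen's cutoff, at 20 µM in any replicate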
UDG ctr A3A = E. coli UDG inhibitors, confirmation, counter-screen for APOBEC3A inhibitor project, biochemical, single concentration, fluorescence, FAM/TAMRA oligo; shares compounds with APOBEC3A inh; UDG counterscreen, FAM/TAMRA uracil oligo fluorescence; inhibition, % at 20 µM; 1,000 tested, under 10 active; call rule not given here
Numbers stand for hits; n = inactive; x = not tested or not shown.

SMILES | APOBEC3G inh | C-LANA FP | CAL PDZ FP-1 | APOBEC3A inh | CAL PDZ FP-2 | Keap1-Nrf2 PPI | A3A conf | UDG ctr A3A
Cc1cc(-c2ccccc2C(=O)O)on1 | n | n | n | n | n | n | x | x
O=C(Nc1nnc(-c2ccc(Br)cc2)o1)c1cccc(N2C(=O)CCC2=O)c1 | n | n | n | n | n | n | x | x
O=C(O)Cc1c(C(=O)O)[nH]c2ccc(C(=O)O)cc12 | n | n | n | n | n | n | x | x
CC[n+]1ccc(/C=C/c2c[nH]c3ccccc23)cc1 | n | n | n | 48.3 | n | n | 63.7 | n
CCCn1c(=O)c2sccc2n2c(CCCC(=O)NCc3ccco3)nnc12 | n | n | n | 46 | n | n | 34 | x
COc1ccc2c(/C=C/c3cc[n+](C)cc3)c[nH]c2c1 | n | n | n | 44.8 | n | n | 60.6 | n
COc1ccc(N(Cc2cc3cc(C)ccc3[nH]c2=O)C(C)=O)cc1 | n | n | n | 47 | n | n | n | n
CCN1CCN(c2ccc(S(=O)(=O)N3CCCCC3)cc2NC(=O)COc2cc(C)ccc2Cl)CC1 | n | n | n | 56.8 | n | n | 72.7 | n
COc1ccccc1CNC(=O)CN(Cc1ccc(Cl)cc1)S(C)(=O)=O | n | n | n | n | n | n | x | x
CCOc1ccc(Cn2c(=O)sc3ccccc32)cc1 | n | n | n | n | n | n | x | x
Cc1[nH]n(-c2ccccc2)c(=O)c1C=NCc1ccco1 | n | x | x | n | x | x | x | x
C=CCNC(=O)Cn1nc(-c2ccccc2)ccc1=O | n | n | n | 61.3 | n | n | n | x
O=C(NCc1ccc(Cl)cc1)C1CCCN1C(=O)Nc1ccccc1 (centres undefined) | n | n | n | n | n | n | x | x
O=c1[nH]ncc2c3ccccc3n(Cc3ccccc3)c12 | n | n | n | n | n | n | x | x
Cc1ccc(S(=O)(=O)NCC(c2cccnc2)N2CCc3ccccc32)cc1 (centres undefined) | n | n | n | n | n | n | x | x
O=C1CCCC/C1=C\Nc1ccc(Cl)cn1 | n | n | n | 42 | n | n | n | x
CCC(C)[C@H](NC(=O)N1CCCC1)C(=O)OC (some centres undefined) | n | n | n | n | n | n | x | x
CCc1nnc(NC(=O)c2ccc3nc(CC)c(CC)nc3c2)s1 | n | n | n | n | n | n | x | x
Cc1ccc2[nH]cc(/C=C/c3cc[n+](C)cc3)c2c1 | n | n | n | 48.9 | n | n | 67.0 | n
CSc1nc2ccc(NC(=O)c3ccc(=O)[nH]c3)cc2s1 | n | n | n | 41.9 | n | n | n | x
O=c1cc(-c2ccccc2)nc2n1Cc1ccccc1-2 | n | n | n | n | n | n | x | x
COc1ccc(CCN2C(=O)CC(Sc3ncccc3C(=O)O)C2=O)cc1OC (centres undefined) | n | n | n | 98.0 | n | n | n | n
Cc1ccccc1NS(=O)(=O)c1ccc2c3c(cccc13)C(=O)N2C | n | n | n | n | x | n | x | x
Cc1nc(N)nc(C)c1Cc1ccccc1 | n | n | n | n | n | n | x | x
CC(C)(C)c1ccc(C(=O)N2CCN(Cc3ccccc3)CC2)cc1 | n | n | n | n | n | n | x | x
SMILES | APOBEC3G inh | C-LANA FP | CAL PDZ FP-1 | APOBEC3A inh | CAL PDZ FP-2 | Keap1-Nrf2 PPI | A3A conf | UDG ctr A3A
O=C(COC(=O)CCN=C1NS(=O)(=O)c2ccccc21)NNC(=O)c1ccccc1 | n | n | n | n | n | n | x | x
CCn1c(C)[n+](Cc2ccccc2)c2ccc(C(=O)OC)cc21 | n | n | n | 53 | n | n | 71 | n
Cc1ccc(C(=O)OCC(=O)NC2CCCC(C)C2C)cc1S(=O)(=O)N1CCCCC1 (centres undefined) | n | n | n | n | n | n | x | x
CCCCn1nc(C(=O)N(CC(C)C)c2c(N)n(CCCC)c(=O)[nH]c2=O)c2ccccc2c1=O | n | n | n | n | n | n | x | x
Cn1cnc(C(=O)N2CCN(C(=O)OC(C)(C)C)CC2)c1C(=O)N1CCN(C(=O)OC(C)(C)C)CC1 | n | n | n | 46.2 | n | n | 64.5 | n
CCC1CCCCN1CCCNC(=O)C1CCCN(c2ncnc3c2nc2n3CCCCC2)C1 (centres undefined) | n | n | n | n | n | n | x | x
CCOC(=O)c1[nH]c2ccc(OC)cc2c1NC(=O)CCN1CCC(C)CC1 | n | x | x | 49 | x | x | n | x
Cn1c(Cc2ccccc2)nnc1SCCC(=O)Nc1ccccc1 | n | n | n | 69 | n | n | 74 | n
Cc1ccc(C(=O)OCC(=O)NC2CCCCC2)s1 | n | n | n | n | n | n | x | x
O=C1SCCC1NS(=O)(=O)c1ccc([N+](=O)[O-])cc1 (centres undefined) | n | n | n | n | n | n | x | x
COc1ccc(CN(C(=O)c2cc(=O)c3cc(C)cc(C)c3o2)C2CCS(=O)(=O)C2)cc1 (centres undefined) | n | n | n | n | x | n | x | x
CCCC1=[N+](CC)CCn2c(C)ccc21 | n | n | n | 60 | n | n | 76 | n
Nc1cc(=O)[nH]c(=O)n1Cc1ccccc1 | n | n | n | n | n | n | x | x
C[n+]1ccccc1C1CCCC/C1=N\NC(N)=S (centres undefined) | n | n | n | 84 | n | n | 55 | n
Cc1cccnc1NC(=O)CN1C(=O)COc2ccc(Cl)cc21 | n | n | n | 68.7 | n | n | 58.6 | n
O=C(OCc1cc(=O)n2c(n1)sc1ccccc12)c1cccc(O)c1 | n | n | n | n | n | n | x | x
COC(=O)c1ccccc1S(=O)(=O)N1CCC(C(=O)NC2CCCCC2)CC1 | n | n | n | n | n | n | x | x
CCN(CC)CCOC(=O)/C=C/c1ccccc1OC | n | n | n | n | n | n | x | x
CCOC(=O)c1noc(C)c1C(=O)Nc1nc(C)cc(C)n1 | n | n | n | n | n | n | x | x
